Data published in ChEMBL document CHEMBL4513216, “Probing the Open Global Health Chemical Diversity Library for Multistage-Active Starting Points for Next-Generation Antimalarials” (ACS Infect Dis, 2020).

Experiment: Toxicity liver stage against HepG2, at 10uM
Format: cell-based
Design: test concentration 10 uM, cell line HepG2-A16-CD81EGFP
Details: human, HepG2-A16-CD81EGFP cells; read-out: INHIBITION
In short: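 Uninfected HepG2-A16-CD81EGFP cells, 3 × 10^3 per well, 1536-well, plated on prespotted compound at 10 μM final, parasite-free screening media added to match infected plates; puromycin 10 μM positive, DMSO 0.5% negative; run in parallel with 48 h PbLuc assay at 37 °C, 5% CO2; viability by CellTiter-Glo luminescence, normalized to controls.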

Row | SMILES | cytotoxicity at 10 µM [%]
1 | COc1ccc(CN2CCC[C@H]2c2nc(-c3cncnc3N)no2)cc1 | -57
2 | CCOC(=O)[C@H]1[C@@H](O)C(=O)N(C)C12CCN(S(=O)(=O)CC)CC2 | -6.06
3 | CC(C)Cc1nc(OCC#N)c(C#N)c2c1CCC2 | -1.63
4 | CC(C)C[C@H](NC(=O)NC1CCS(=O)(=O)C1)C(=O)NCc1cccnc1 (stereo not given in full) | 0.948
5 | COc1ccc(NC(=O)Nc2cnc(N3CCN(C)CC3)nc2)cc1Cl | -19.8
6 | COc1ccc(C(=O)COc2coc(CN3CCCCC3)cc2=O)cc1 | 5.12
7 | O=C(O)CNC(=O)Cc1csc(-c2cccc(Cl)c2)n1 | 4.32
8 | CCOC(=O)N1CCN(c2nc(NC)c3ccccc3n2)CC1 | -9.75
9 | Nc1nnc(CCCn2nnc(-c3ccccc3F)n2)s1 | -1.67
10 | CCCNC(=O)c1cc(C(C)C)nc(N2CCCCC2)n1 | 15.8
11 | CNC(=O)CCc1cccc(C2CCCN(c3cc(C)ncn3)C2)n1 (stereo not given) | 1.58
12 | CN1CCN([C@@H]2CN(C(=O)c3cc4cccc(F)c4[nH]3)C[C@H]2O)CC1 | -6.81
13 | CCn1nccc1CN(C)C(=O)Cn1nc(C)c(C)c1C | 0.66
14 | Cc1cc2c(=O)n3c(nc2s1)CCN(C(=O)c1nn(C)cc1Cl)CC3 | 16.6
15 | CNC(=O)CN1CCC2(CC1)C[C@@H](O)[C@H](c1ccccc1)NC2=O | -32.2
16 | CCCc1ncc(CNC2(c3ccc(Cl)cc3)CC2)cn1 | -31.6
17 | Cc1nc(Nc2ncccn2)cc(C2CCN(CC(C)C)C2)n1 (stereo not given) | -16.1
18 | Cc1cccnc1C(=O)N1CCC(Cc2cnc3[nH]ccc3c2)CC1 | 1.85
19 | Cc1nc(CC(=O)N2CCCCC2c2ccn3ccnc3n2)cs1 (stereo not given) | -13.4
20 | CC1(C(=O)NCc2ccsc2)CCOCC1 | 5.73
21 | O=C(NCc1nnc2n1C(C(=O)NC1CC1)CC2)c1ccc(Cl)cc1Cl (stereo not given) | 5.06
22 | CC1CC(NS(=O)(=O)c2ccc(C(F)(F)F)nc2)C1 (stereo not given) | 23.1

Row | SMILES | cytotoxicity at 10 µM [%]
23 | O=S(=O)(NCCCn1cncn1)c1ccc2c(c1)CCO2 | -10.2
24 | O=C(NCc1ccc(-n2cncn2)nc1)c1cc(Cl)ccn1 | 2.8
25 | Cc1ccc(F)c2c1CCCN2CC(=O)NC1CCS(=O)(=O)C1 (stereo not given) | -11.9
26 | Cn1ccnc1CN1CCN(Cc2cc(-c3ccccc3)no2)CC1 | -15.5
27 | Cc1cccc(C(=O)N2CCSCC2)c1NC(=O)c1cccnc1 | -2.83
28 | Cc1cnc(CNC(=O)NC2CCCN(c3ccccc3F)C2)s1 (stereo not given) | 16.4
29 | Cc1ccc(C(=O)NCCS(=O)(=O)N2CCSCC2)o1 | 6.13
30 | COc1ccc(CN(C(=O)C(C)SC)c2cnn(C)c2)c(OC)c1 (stereo not given) | -3.88
31 | COc1cc(CN2CCC(NC(=O)c3cccn3C)C2)cc(OC)c1 (stereo not given) | -12.6
32 | N#Cc1c(F)cccc1Nc1cnn(CC(O)CN2CCOCC2)c1 (stereo not given) | -1.47
33 | Cc1ccc(NC(=O)c2nc(N3CCCCC3)ncc2Cl)cc1I | -0.906
34 | CCN1CCN(c2ccc(F)cc2C(C)NCc2ccccn2)CC1 (stereo not given) | 7.96
35 | Cc1nsc(N2CCCN(C(=O)NCc3cc(C)on3)CC2)n1 | -1.63
36 | Cn1ccnc1CC1CCCN(C(=O)NCCOc2cccnc2)C1 (stereo not given) | -5.19
37 | CN1CCCN(S(C)(=O)=O)c2cc(F)ccc21 | -2.24
38 | Cc1csc(CNC(=O)NC(C)c2ccc3c(c2)OCCO3)n1 (stereo not given) | -5.72
39 | CC(CC#N)N(C)Cc1ccc(F)cc1C#N (stereo not given) | -6.69
40 | Cc1noc(NS(=O)(=O)c2ccc(Cl)s2)c1C | 5.3
41 | O=C1CCc2cc(S(=O)(=O)NC(=O)c3ccc4c(c3)CCO4)ccc2N1 | -17.7
42 | CN(C)S(=O)(=O)c1ccc(CNC(=O)C2CC2)cc1 | 7.04
43 | COCCN(CCOC)C(=O)c1ccc(Cn2nc(C)cc2C)cc1 | -5.15
44 | CC(C)CCS(=O)(=O)N1CCCC(c2nncn2C(C)C)C1 (stereo not given) | 5.04

Row | SMILES | cytotoxicity at 10 µM [%]
45 | N#Cc1ccc(NC(=O)N2CCCCC2CN2CCCC2=O)cc1 (stereo not given) | 4.65
46 | Cn1c(=O)ccn(CC(=O)N2CCCC(n3cccn3)C2)c1=O (stereo not given) | -8.92
47 | Fc1ccc(C2CN(CCc3ccncc3)CCO2)cc1 (stereo not given) | 11
48 | CC1CN(CCc2ccncc2)CCO1 (stereo not given) | -1.99
49 | CN(Cc1ccccc1F)C(=O)c1ccoc1 | 11.3
50 | COCC1c2nnn(C)c2CCN1C(=O)c1ccc(OC)c(F)c1 (stereo not given) | -105
51 | Cn1cccc1C(=O)N1C[C@H](OCC2CCOCC2)[C@H]2COC[C@H]21 | -109
52 | O=C1CC(c2ccccc2)C2(CCN(C(=O)c3cnccn3)CC2)N1 (stereo not given) | -75.1
53 | c1ccc(-c2nnn3c2COC(CNCC2CCOCC2)C3)cc1 (stereo not given) | 11
54 | CN(C)C(C(=O)N1CCN(CCn2cccc2)CC1)c1cccc(F)c1 (stereo not given) | -22.8
55 | O=C(NCCCOc1cccnc1)c1cn(CCc2ccccc2)nn1 | -0.977
56 | OCCN1CCN(Cc2cnc3c(-c4ccccc4)cnn3c2)CC1 | -2.72
57 | CCc1ccc(CN(C)C(=O)C(c2ccccc2F)N(C)C)nc1 (stereo not given) | 4.03
58 | COCCN1CCCC2(CCN(c3cccc(C(F)(F)F)n3)C2)C1=O (stereo not given) | 3.84
59 | COc1cccc2c1OCC(C(=O)N1Cc3ccccc3C1)C2 (stereo not given) | 3.16
60 | Cn1ccnc1CN1CCC(Cn2cc(-c3ccccc3)nn2)CC1 | 0.959
61 | CCc1ccccc1CN1CC[C@@]2(O)CCN(S(=O)(=O)N(C)C)C[C@H]2C1 | -2.19
62 | COCc1cc(CNC(=O)c2c(C)c(C)cc(C)c2C)n[nH]1 | -6.65
63 | O=S(=O)(NCc1ccccc1)Nc1ccc(-n2ccnc2)cc1 | 7.03
64 | O=C1CC(NCc2ccncc2)CN1CCc1cccc(Cl)c1 (stereo not given) | -127
65 | NCC1CCCCN1Cc1cc(O)c2cccc(F)c2n1 (stereo not given) | -18.2
66 | Cc1cc(C)c2nc(C)cc(C(=O)NC(C)c3nnn[nH]3)c2c1 (stereo not given) | 7.24

Row | SMILES | cytotoxicity at 10 µM [%]
67 | CCc1nc(CN(C)C(=O)c2cc(CN(CC)CC)c(CC)o2)no1 | 0.9
68 | CC(=O)N[C@@H]1CN(C(=O)c2ccc[nH]2)C[C@H]1c1ccc(C)o1 | 5.16
69 | CCOC(=O)c1coc(N2CCN(Cc3ccc(C)cc3)C(=O)C2)n1 | -0.0261
70 | CN(Cc1ccc(-n2cccn2)cc1)c1nc(N)nc2c1CCNCC2 | 6.99
71 | CN(Cc1cccnc1)CC1(O)CCCN(CC(C)(C)C)C1=O (stereo not given) | 3.09
72 | Cc1ccoc1C(=O)N1CCNCC1C(=O)NCc1ccncc1 (stereo not given) | 6.03
73 | CCCn1ncc(C2CC(=O)NCc3nc4sc(C)cn4c32)c1C (stereo not given) | -10.8
74 | CC(=O)Nc1ccc(Oc2ccc(CN3CCCC3)cc2F)cc1 | 0.9
75 | Cc1cccnc1CN1CCN(C(=O)c2ccn(C(C)(C)C)c2)CC1 | 11
76 | O=C(CCc1nc(Cl)n[nH]1)NC1CCCN(CC2CCCCC2)C1 (stereo not given) | -11.4
77 | O=C1NC[C@@]2(C(=O)O)CN(Cc3cccc(C(F)(F)F)c3)C[C@@H]12 | -8.58
78 | Cn1c(Cn2cccn2)nnc1C1CCCN(c2ccncc2)C1 (stereo not given) | -14.2
79 | COCCN1CCCC(O)(CN2CCN(c3ncccc3C)CC2)C1=O (stereo not given) | -10.3
80 | CC(C)c1nccn1CCCNC(=O)c1ccc(N(C)C)nc1 | 15.7
81 | Cc1scc(C(=O)N2CCC3(CCCN(C)C3=O)C2)c1-c1ccccc1 (stereo not given) | -6.05
82 | O=C(c1cc(=O)[nH]c(=O)[nH]1)N1CCCCC1c1nc2cc(F)ccc2[nH]1 (stereo not given) | -9.64
83 | CN1CCCC(Cc2cncc(Br)c2)CC1 (stereo not given) | -5.95
84 | COC(=O)c1cccn1C1CCN(Cc2cccc(C(N)=O)c2)CC1 | -4.7
85 | CC(C)c1nc(C2CCCN(C(=O)c3ccc4c(c3)OCO4)C2)no1 (stereo not given) | -14.1
86 | Cc1cnn(CC2CN(Cc3nc4cccnc4[nH]3)CCO2)c1 (stereo not given) | -1.04
87 | Cc1cc(NC(=O)CN2CCn3c(C)nnc3C2)no1 | -3.82
88 | Cc1cccc(CS(=O)(=O)CC(=O)NCCCOC(C)C)c1 | -5.15

Row | SMILES | cytotoxicity at 10 µM [%]
89 | Cn1ccnc1CN1CCN(CCOc2ccccc2C#N)CC1 | -14.9
90 | COc1cccc(CN2CCN(C(=O)CN3CCOCC3)CC2)n1 | -5.7
91 | COc1cccc(C(=O)NS(=O)(=O)c2cccc(C#N)c2)c1OC | -8.06
92 | Cc1noc(C2CCN(C(=O)CCNS(C)(=O)=O)CC2)n1 | -21
93 | Cc1cc(C)n(CC2CCCN2C(=O)c2ccc(C(N)=O)cn2)n1 (stereo not given) | -3.87
94 | Cc1cnc(CN(C)C2CCN(CCn3cc(C#N)cn3)C2)o1 (stereo not given) | -5.45
95 | Cc1nn(C)c(C)c1C1CCCN1CC(=O)Nc1ccncc1 (stereo not given) | -5.53
96 | Cc1ccn(-c2cccc(C(=O)N3CCCC(n4ccnc4C)C3)c2)n1 (stereo not given) | -14.2
97 | O=C(CCN1CCOC(Cn2cccn2)C1)NC1CCCC1 (stereo not given) | 4.98
98 | Cc1nc(C(=O)N2CCC(Nc3cccnn3)CC2)cs1 | 6.74
99 | COc1ccc(CC(=O)N2CCC[C@@H](N)[C@@H]2c2ccccc2F)cc1 | 2.49
100 | O=C(Nc1nc2c(s1)CNCC2)NC1CCCC1 | -2.37
101 | COc1ccc(CN2CCn3c(CO)nnc3C2)cc1CN1CCCC1 | -24.5
102 | c1cnc(N2CCCC3(CCN(c4ncccn4)C3)C2)nc1 (stereo not given) | -151
103 | CNC(=O)c1cc2c(nc1N(C)C)CCN(S(=O)(=O)N(C)C)CC2 | -138
104 | COCCC(=O)N1CCC2(CCN(Cc3cccc(F)c3)CC2)CC1 | -75
105 | O=C(c1ccccn1)N1C[C@H]2CCC[C@@]2(COCC2CCOCC2)C1 | -76.3
106 | Cn1ccnc1CN1CCC2(CC(=O)N(c3ccccn3)C2)C1 (stereo not given) | -74.6
107 | Cc1ccc(N2CCO[C@H]3CN(Cc4ccc(F)cc4)C[C@H]32)nn1 | -88.6
108 | CC(C)N(C)Cc1cncc2c1CCN(CC1CC1)C2 | -102
109 | O=C1OCCN1CC(=O)N1C[C@@H]2CC[C@H]1CN(C(=O)c1ccccn1)C2 | 13.5
110 | O=C(Cc1cccs1)N1C[C@H]2CC[C@@H](C1)N(Cc1ccccn1)C2=O | 1.07
